In ChEMBL document CHEMBL1144800, “Synthesis and antimicrobial properties of monensin A esters” (2008):
≈ marks a conversion by molar mass, not a printed value. Calls of active or inactive are those of the source. No cut-off for these calls is given here.

Tests used:
Candida albicans [1] = assay: Antifungal activity against Candida albicans ATCC 10231 at 25 ug/disc after 24 hrs by disc diffusion assay; type: functional; conditions: ATCC 10231, 24 h, read-out: IZ
How it was run: (§1)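 Disc diffusion per CLSI on RPMI agar with 2% glucose. Sterile 9 mm filter-paper discs were loaded at 25 µg per disc, dried, and placed on the agar surface. Plates were incubated at 35 °C, and the diameter of the growth-inhibition zone was read.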

Candida parapsilosis [2] = assay: Antifungal activity against Candida parapsilosis ATCC 22019 after 24 hrs by serial agar dilution method; type: functional; conditions: Lodderomyces parapsilosis, ATCC 22019, 24 h
How it was run: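 Twofold serial agar dilution per CLSI on RPMI agar with 2% glucose. Agents were dissolved in DMSO and tested at 3.125–400 µg/ml in the solid medium, with a DMSO control. Final inoculum was 10^4 CFU/mL.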

Candida albicans [3] = assay: Antifungal activity against Candida albicans ATCC 90028 at 25 ug/disc after 24 hrs by disc diffusion assay; type: functional; conditions: ATCC 90028, 24 h, read-out: IZ; how it was run: as §1
Candida parapsilosis [4] = assay: Antifungal activity against Candida parapsilosis ATCC 22019 at 25 ug/disc after 24 hrs by disc diffusion assay; type: functional; conditions: Lodderomyces parapsilosis, ATCC 22019, 24 h; read-out: IZ; how it was run: as §1
[5] = tested on: Staphylococcus epidermidis; assay: Antibacterial activity against Staphylococcus epidermidis ATCC 12228 at 400 ug/disc after 18 hrs by disc diffusion assay; type: functional
How it was run: (§2)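 Disc diffusion on Mueller–Hinton II agar per CLSI guidelines. Compound in ethanol applied to 9 mm filter paper discs at 400 µg per disc, then dried and placed on the agar surface. Growth inhibition zone diameter read after 18 h at 35 °C.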

[6] = tested on: Staphylococcus epidermidis; assay: Antibacterial activity against Staphylococcus epidermidis ATCC 12228 after 18 hrs by serial agar dilution method; type: functional; conditions: ATCC 12228, 18 h
How it was run: (§3)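 MIC by twofold serial agar dilution in Mueller–Hinton II agar per CLSI, run only for compounds that gave an inhibition zone in disc assay. Compounds dissolved in DMSO, tested at 3.125–400 µg/ml in agar. Final inoculum 10^4 CFU/ml. […] DMSO control included.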

Bacillus subtilis [7] = assay: Antibacterial activity against Bacillus subtilis ATCC 6633 at 400 ug/disc after 18 hrs by disc diffusion assay; type: functional; conditions: ATCC 6633, 18 h, read-out: IZ; how it was run: as §2
Bacillus subtilis [8] = assay: Antibacterial activity against Bacillus subtilis ATCC 6633 after 18 hrs by serial agar dilution method; type: functional; conditions: ATCC 6633, 18 h; how it was run: as §3
Bacillus cereus [9] = assay: Antibacterial activity against Bacillus cereus ATCC 11778 at 400 ug/disc after 18 hrs by disc diffusion assay; type: functional; conditions: ATCC 11778, 18 h, read-out: IZ; how it was run: as §2
Bacillus cereus [10] = assay: Antibacterial activity against Bacillus cereus ATCC 11778 after 18 hrs by serial agar dilution method; type: functional; conditions: ATCC 11778, 18 h; how it was run: as §3
Enterococcus hirae [11] = assay: Antibacterial activity against Enterococcus hirae ATCC 10541 at 400 ug/disc after 18 hrs by disc diffusion assay; type: functional; how it was run: as §2
Enterococcus hirae [12] = assay: Antibacterial activity against Enterococcus hirae ATCC 10541 after 18 hrs by serial agar dilution method; type: functional; conditions: ATCC 10541, 18 h
How it was run: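 Twofold serial agar dilution MIC in Mueller–Hinton II agar (CLSI), run only for compounds that gave an inhibition zone in disc assay. DMSO solutions tested at 3.125–400 µg/ml in agar. Final inoculum 10^5 CFU/ml. Read after 18 h at 35 °C. DMSO control included.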

Micrococcus luteus [13] = assay: Antibacterial activity against Micrococcus luteus ATCC 9341 at 400 ug/disc after 18 hrs by disc diffusion assay; type: functional; how it was run: as §2
Micrococcus luteus [14] = assay: Antibacterial activity against Micrococcus luteus ATCC 9341 after 18 hrs by serial agar dilution method; type: functional; conditions: ATCC 9341, 18 h; how it was run: as §3
Micrococcus luteus [15] = assay: Antibacterial activity against Micrococcus luteus ATCC 10240 at 400 ug/disc after 18 hrs by disc diffusion assay; type: functional; conditions: ATCC 10240, 18 h, read-out: IZ; how it was run: as §2
Micrococcus luteus [16] = assay: Antibacterial activity against Micrococcus luteus ATCC 10240 after 18 hrs by serial agar dilution method; type: functional; conditions: ATCC 10240, 18 h; how it was run: as §3
Escherichia coli [17] = assay: Antibacterial activity against Escherichia coli ATCC 10538 at 400 ug/disc after 18 hrs by disc diffusion assay; type: functional, organism-based; how it was run: as §2
Escherichia coli [18] = assay: Antibacterial activity against Escherichia coli ATCC 25922 at 400 ug/disc after 18 hrs by disc diffusion assay; type: functional, organism-based; how it was run: as §2
Proteus vulgaris = assay: Antibacterial activity against Proteus vulgaris NCTC 4635 at 400 ug/disc after 18 hrs by disc diffusion assay; type: functional, organism-based; how it was run: as §2
Pseudomonas aeruginosa [19] = assay: Antibacterial activity against Pseudomonas aeruginosa ATCC 15442 at 400 ug/disc after 18 hrs by disc diffusion assay; type: functional, organism-based; how it was run: as §2
Pseudomonas aeruginosa [20] = assay: Antibacterial activity against Pseudomonas aeruginosa NCTC 6749 at 400 ug/disc after 18 hrs by disc diffusion assay; type: functional, organism-based; how it was run: as §2
Pseudomonas aeruginosa [21] = assay: Antibacterial activity against Pseudomonas aeruginosa ATCC 27853 at 400 ug/disc after 18 hrs by disc diffusion assay; type: functional, organism-based; how it was run: as §2
[22] = tested on: Bordetella bronchiseptica; assay: Antibacterial activity against Bordetella bronchiseptica ATCC 4617 at 400 ug/disc after 18 hrs by disc diffusion assay; type: functional, organism-based; how it was run: as §2
Candida albicans [23] = assay: Antifungal activity against Candida albicans ATCC 10231 at 400 ug/disc after 24 hrs by disc diffusion assay; type: functional
How it was run: (§4)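 Disc diffusion on RPMI agar with 2% glucose per CLSI guidelines. Discs 9 mm filter paper, loaded from ethanol solution with 400 µg compound, dried before placing on the agar. Inhibition zone diameter read after incubation at 35 °C. Fluconazole control at 25 µg per disc.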

Candida albicans [24] = assay: Antifungal activity against Candida albicans ATCC 90028 at 400 ug/disc after 24 hrs by disc diffusion assay; type: functional; how it was run: as §4
Escherichia coli [25] = assay: Antibacterial activity against Escherichia coli NCTC 8196 at 400 ug/disc after 18 hrs by disc diffusion assay; type: functional, organism-based; how it was run: as §2
Staphylococcus aureus [26] = assay: Antibacterial activity against Staphylococcus aureus NCTC 4163 at 400 ug/disc after 18 hrs by disc diffusion assay; type: functional; conditions: NCTC 4163, 18 h, read-out: IZ; how it was run: as §2
Staphylococcus aureus [27] = assay: Antibacterial activity against Staphylococcus aureus NCTC 4163 after 18 hrs by serial agar dilution method; type: functional; conditions: NCTC 4163, 18 h; how it was run: as §3
Staphylococcus aureus [28] = assay: Antibacterial activity against Staphylococcus aureus ATCC 25923 at 400 ug/disc after 18 hrs by disc diffusion assay; type: functional; conditions: ATCC 25923, 18 h, read-out: IZ; how it was run: as §2
Staphylococcus aureus [29] = assay: Antibacterial activity against Staphylococcus aureus ATCC 25923 after 18 hrs by serial agar dilution method; type: functional; conditions: ATCC 25923, 18 h; how it was run: as §3
Staphylococcus aureus [30] = assay: Antibacterial activity against Staphylococcus aureus ATCC 6538 at 400 ug/disc after 18 hrs by disc diffusion assay; type: functional; conditions: ATCC 6538, 18 h, read-out: IZ; how it was run: as §2
Staphylococcus aureus [31] = assay: Antibacterial activity against Staphylococcus aureus ATCC 6538 after 18 hrs by serial agar dilution method; type: functional; conditions: ATCC 6538, 18 h; how it was run: as §3
Staphylococcus aureus [32] = assay: Antibacterial activity against Staphylococcus aureus ATCC 29213 at 400 ug/disc after 18 hrs by disc diffusion assay; type: functional; conditions: ATCC 29213, 18 h, read-out: IZ; how it was run: as §2
Staphylococcus aureus [33] = assay: Antibacterial activity against Staphylococcus aureus ATCC 29213 after 18 hrs by serial agar dilution method; type: functional; conditions: ATCC 29213, 18 h; how it was run: as §3
Candida parapsilosis [34] = assay: Antifungal activity against Candida parapsilosis ATCC 22019 at 400 ug/disc after 24 hrs by disc diffusion assay; type: functional; how it was run: as §4

| SMILES | MIC [6] | zone of inhibition at 400 µg/disc (Bacillus subtilis [7]) | MIC (Bacillus subtilis [8]) | zone of inhibition at 400 µg/disc (Bacillus cereus [9]) | MIC (Bacillus cereus [10]) | Activity (Enterococcus hirae [11]) | MIC (Enterococcus hirae [12]) | MIC (Micrococcus luteus [14]) | zone of inhibition at 400 µg/disc (Micrococcus luteus [15]) | MIC (Micrococcus luteus [16]) | Activity (Escherichia coli [17]) | Activity (Escherichia coli [18]) | Activity (Proteus vulgaris) | Activity (Pseudomonas aeruginosa [19]) | Activity (Pseudomonas aeruginosa [20]) | Activity (Pseudomonas aeruginosa [21]) | Activity [22] | Activity (Candida albicans [23]) | Activity (Candida albicans [24]) | Activity (Escherichia coli [25]) | other results |
| --- | --- | --- | --- | --- | --- | --- | --- | --- | --- | --- | --- | --- | --- | --- | --- | --- | --- | --- | --- | --- | --- |
| OC(Cn1cncn1)(Cn1cncn1)c1ccc(F)cc1F [FLUCONAZOLE] |  |  |  |  |  |  |  |  |  |  |  |  |  |  |  |  |  |  |  |  | zone of inhibition at 25 µg/disc (Candida albicans [1]): 22 mm; MIC (Candida parapsilosis [2]): 2 µg/mL (≈ 6.53 µM); zone of inhibition at 25 µg/disc (Candida albicans [3]): 32 mm; zone of inhibition at 25 µg/disc (Candida parapsilosis [4]): 22 mm |
| C=CCOC(=O)[C@@H](C)[C@H](OC)[C@H](C)[C@H]1O[C@@]2(CC[C@@](C)([C@H]3CC[C@@](CC)([C@@H]4O[C@@H]([C@H]5O[C@@](O)(CO)[C@H](C)C[C@@H]5C)C[C@@H]4C)O3)O2)C[C@H](O)[C@H]1C | 100 µg/mL (≈ 141 µM) | 15 mm | 12.5 µg/mL (≈ 17.6 µM) | 14 mm | 12.5 µg/mL (≈ 17.6 µM) | inactive | > 400 µg/mL | 100 µg/mL (≈ 141 µM) | 11 mm | 50 µg/mL (≈ 70.3 µM) | inactive | inactive | inactive | inactive | inactive | inactive | inactive | inactive | inactive | inactive | Activity [5]: inactive; Activity (Micrococcus luteus [13]): inactive; zone of inhibition at 400 µg/disc (Staphylococcus aureus [26]): 13 mm; MIC (Staphylococcus aureus [27]): 100 µg/mL (≈ 141 µM); zone of inhibition at 400 µg/disc (Staphylococcus aureus [28]): 11 mm; MIC (Staphylococcus aureus [29]): 100 µg/mL (≈ 141 µM); zone of inhibition at 400 µg/disc (Staphylococcus aureus [30]): 13 mm; MIC (Staphylococcus aureus [31]): 100 µg/mL (≈ 141 µM); zone of inhibition at 400 µg/disc (Staphylococcus aureus [32]): 13 mm; MIC (Staphylococcus aureus [33]): 100 µg/mL (≈ 141 µM); Activity (Candida parapsilosis [34]): inactive |
| CC[C@@]1([C@@H]2O[C@@H]([C@H]3O[C@@](O)(CO)[C@H](C)C[C@@H]3C)C[C@@H]2C)CC[C@H]([C@]2(C)CC[C@]3(C[C@H](O)[C@@H](C)[C@@H]([C@@H](C)[C@@H](OC)[C@H](C)C(=O)O)O3)O2)O1 [MONENSIN] | 2 µg/mL (≈ 2.98 µM) | 22 mm | 1 µg/mL (≈ 1.49 µM) | 18 mm | 2 µg/mL (≈ 2.98 µM) | inactive | 12.5 µg/mL (≈ 18.6 µM) | 4 µg/mL (≈ 5.96 µM) | 12 mm | 2 µg/mL (≈ 2.98 µM) | inactive | inactive | inactive | inactive | inactive | inactive | inactive | inactive | inactive | inactive | zone of inhibition at 400 µg/disc ([5]; ATCC 12228, 18 h, read-out: IZ): 15 mm; zone of inhibition at 400 µg/disc (Micrococcus luteus [13]; ATCC 9341, 18 h, read-out: IZ): 12 mm; zone of inhibition at 400 µg/disc (Staphylococcus aureus [26]): 22 mm; MIC (Staphylococcus aureus [27]): 2 µg/mL (≈ 2.98 µM); zone of inhibition at 400 µg/disc (Staphylococcus aureus [28]): 22 mm; MIC (Staphylococcus aureus [29]): 1 µg/mL (≈ 1.49 µM); zone of inhibition at 400 µg/disc (Staphylococcus aureus [30]): 20 mm; MIC (Staphylococcus aureus [31]): 2 µg/mL (≈ 2.98 µM); zone of inhibition at 400 µg/disc (Staphylococcus aureus [32]): 18 mm; MIC (Staphylococcus aureus [33]): 1 µg/mL (≈ 1.49 µM); Activity (Candida parapsilosis [34]): inactive |
